Laboratory results taken from ChEMBL document CHEMBL1926589, “2-Anilinonicotinyl linked 2-aminobenzothiazoles and [1,2,4]triazolo[1,5-b] [1,2,4]benzothiadiazine conjugates as potential mitochondrial apoptotic inducers” (Bioorg Med Chem, 2011).
Calls of active or inactive are those of the source. No cut-off for these calls is given here.

Experiments:
HL-60 [1] = test: Induction of apoptosis in human HL60 cells assessed as increase of reactive oxygen species level at 1 uM after 24 hrs using DCFH-DA fluorescent dye based flow cytometric analysis relative to control; assay type: functional
In short: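 HL-60 cells (1 x 10^5 per 1.5 mL) treated 24 h, then loaded with 10 µM H2DCFDA for 30 min at 37 °C. Washed twice in PBS and read in FL-1 (530 nm). Percentage of DCF-positive cells determined; mean ± SD of three experiments.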

OVCAR-5 = test: Growth inhibition of human OVCAR5 cells at 10 uM by sulforhodamine B assay; assay type: functional; conditions: read-out: GI
In short: (§1)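 Single-dose 10 µM screen by sulforhodamine B assay, reported as percent inhibition of cell proliferation. Cells grown in medium with 10% heat-inactivated FBS at 37 °C, 5% CO2, and treated at about 70% confluence or in log phase. Compounds dissolved in DMSO; controls received vehicle (<0.5% v/v).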

IMR-32 = test: Growth inhibition of human IMR32 cells at 10 uM by sulforhodamine B assay; assay type: functional; conditions: read-out: GI; in short: as §1
HL-60 [2] = test: Inhibition of survivin expression in human HL60 cells at 1 uM after 24 hrs by Western blotting; assay type: functional, cell-based
In short: (§2)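 HL-60 cells treated 24 h and lysed in RIPA buffer on ice; protein measured by Bradford against a BSA standard. 50 µg resolved by SDS-PAGE and transferred to PVDF, blocked in 5% milk/TBST, then primary antibodies 1:1000 for 2 h and HRP secondary 1:1000 for 1 h. ECL detection with β-actin as loading control; bands quantified by densitometry.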

HL-60 [3] = test: Induction of apoptosis in human HL60 cells assessed as PARP cleavage at 1 uM after 24 hrs by Western blotting; assay type: functional, cell-based; in short: as §2
HL-60 [4] = test: Cell cycle arrest in human HL60 cells assessed as accumulation at sub-G0 phase measuring DNA damage at 1 uM after 24 hrs using propidium iodide staining by flow cytometry (reference value: 1%); assay type: functional
In short: (§3)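 HL-60 cells (1 x 10^5 per 1.5 mL) treated 24 h, then fixed in 70% cold ethanol at −20 °C overnight. RNase digestion (400 µg/ml) at 37 °C for 45 min, then propidium iodide (10 µg/ml) for 30 min. Flow cytometry on 10,000 events, FL2-A vs FL2-W, with doublet discrimination. Sub-G0 (hypodiploid) peak taken as apoptotic cells. Mean ± SD of three independent experiments.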

HL-60 [5] = test: Cell cycle arrest in human HL60 cells assessed as accumulation at G1 phase at 1 uM after 24 hrs using propidium iodide staining by flow cytometry; assay type: functional, cell-based; in short: as §3
HL-60 [6] = test: Induction of apoptosis in human HL60 cells assessed as caspase3 activation using DEVD-AFC as substrate at 1 uM after 24 hrs by fluorimetry relative to control; assay type: functional
In short: (§4)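 HL-60 cells (2 x 10^6) treated 24 h, washed and lysed. Caspase-3, -8 and -9 activities in lysates measured fluorometrically with a commercial caspase fluorescent assay kit. Two independent experiments, each in duplicate.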

HL-60 [7] = test: Induction of apoptosis in human HL60 cells assessed as caspase8 activation using IETD-AFC as substrate at 1 uM after 24 hrs by fluorimetry relative to control; assay type: functional; in short: as §4
HL-60 [8] = test: Induction of apoptosis in human HL60 cells assessed as DNA ladder formation at 10 uM after 24 hrs by agarose gel electrophoresis; assay type: functional, cell-based
In short: (§5)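 Cells treated 24 h, then 2 x 10^6 cells lysed (Triton X-100 buffer, pH 8.0) with RNase at 37 °C for 90 min and proteinase-K at 50 °C for 1 h. DNA phenol/chloroform-extracted and ethanol-precipitated, then run on 1.8% agarose at 50 V for 1.5 h in TAE. Ladders viewed under UV.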

HL-60 [9] = test: Cell cycle arrest in human HL60 cells assessed as accumulation at S phase at 1 uM after 24 hrs using propidium iodide staining by flow cytometry; assay type: functional, cell-based; in short: as §3
HL-60 [10] = test: Inhibition of Bcl-2 expression in human HL60 cells at 1 uM after 24 hrs by Western blotting; assay type: functional, cell-based; in short: as §2
HL-60 [11] = test: Induction of apoptosis in human HL60 cells assessed as non-viable necrotic cells at 1 uM after 24 hrs using Annexin V-FITC and propidium iodide staining by flow cytometry relative to control; assay type: functional
In short: (§6)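 HL-60 cells (1 x 10^5 per 1.5 mL) treated 24 h, washed twice in PBS and stained in binding buffer with annexin V-FITC and PI. Flow cytometry with FITC in FL-1 (530 nm) and PI in FL-2 (585 nm), using quadrant statistics: lower right taken as apoptotic, upper right as post-apoptotic necrotic. Representative of three independent experiments.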

HL-60 [12] = test: Induction of apoptosis in human HL60 cells assessed as caspase9 activation using LEHD-AMC as substrate at 1 uM after 24 hrs by fluorimetry relative to control; assay type: functional; in short: as §4
HL-60 [13] = test: Induction of apoptosis in human HL60 cells assessed as late apoptotic cells at 1 uM after 24 hrs using Annexin V-FITC and propidium iodide staining by flow cytometry relative to control; assay type: functional; in short: as §6
DU-145 = test: Growth inhibition of human DU145 cells at 10 uM by sulforhodamine B assay; assay type: functional; conditions: read-out: GI; in short: as §1
HCT-15 = test: Growth inhibition of human HCT15 cells at 10 uM by sulforhodamine B assay; assay type: functional; conditions: read-out: GI; in short: as §1
[14] = Growth inhibition of human 502713 cells at 10 uM by sulforhodamine B assay; assay type: functional; conditions: read-out: GI; in short: as §1
HL-60 [15] = test: Induction of apoptosis in human HL60 cells assessed as early apoptotic cells at 1 uM after 24 hrs using Annexin V-FITC and propidium iodide staining by flow cytometry relative to control; assay type: functional; in short: as §6
HeLa = test: Induction of apoptosis in human HeLa cells assessed as DNA ladder formation at 10 uM after 24 hrs by agarose gel electrophoresis; assay type: functional, cell-based; in short: as §5
HL-60 [16] = test: Inhibition of NF-kappaB expression in human HL60 cells at 1 uM after 24 hrs by Western blotting; assay type: functional, cell-based; in short: as §2
A549 = test: Growth inhibition of human A549 cells at 10 uM by sulforhodamine B assay; assay type: functional; conditions: read-out: GI; in short: as §1
SiHa [17] = test: Induction of apoptosis in human SiHa cells assessed as DNA ladder formation at 10 uM after 24 hrs by agarose gel electrophoresis; assay type: functional, cell-based; in short: as §5
HL-60 [18] = test: Cell cycle arrest in human HL60 cells assessed as accumulation at G2/M phase at 1 uM after 24 hrs using propidium iodide staining by flow cytometry; assay type: functional, cell-based; in short: as §3
HL-60 [19] = test: Induction of apoptosis in human HL60 cells assessed as decrease in mitochondrial membrane potential at 1 uM after 24 hrs using rhodamine 123 staining by flow cytometry; assay type: functional
In short: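 HL-60 cells (1 x 10^5 per 1.5 mL) treated 24 h, then stained with rhodamine-123 (5 µg/mL final) for 1 h. Washed, and propidium iodide (5 µg/mL) added just before reading. FL-1 fluorescence from 10,000 events; percentage of low Rh-123 cells taken as loss of membrane potential. Mean ± SD, n=3.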

HL-60 [20] = test: Induction of apoptosis in human HL60 cells assessed as DNA ladder formation at 1 uM after 24 hrs by agarose gel electrophoresis; assay type: functional, cell-based; in short: as §5
HL-60 [21] = test: Induction of NO production in human HL60 cells at 1 uM after 24 hrs using DAF-2DA fluorescent dye based flow cytometric analysis; assay type: functional, cell-based
In short: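 HL-60 cells (1 x 10^5 per 1.5 mL) preloaded 30 min with 10 µM DAF-2-DA before treatment. After 24 h exposure, cells were washed and read by flow cytometry in FL-1 as NO-positive population. Mean ± SD of three independent experiments.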

HEp-2 = test: Growth inhibition of human Hep2 cells at 10 uM by sulforhodamine B assay; assay type: functional; conditions: read-out: GI; in short: as §1
SiHa [22] = test: Growth inhibition of human SiHa cells at 10 uM by sulforhodamine B assay; assay type: functional; conditions: read-out: GI; in short: as §1
SK-N-SH = test: Growth inhibition of human SK-N-SH cells at 10 uM by sulforhodamine B assay; assay type: functional; conditions: read-out: GI; in short: as §1
SW-620 = test: Growth inhibition of human SW620 cells at 10 uM by sulforhodamine B assay; assay type: functional; conditions: read-out: GI; in short: as §1
[23] = Therapeutic ratio of IC50 for african green monkey CV1 cells to IC50 for human HL60 cells; assay type: ADME, cell-based, HL-60; conditions: CV1 cells and HL60 cells, read-out: Ratio IC50
SiHa [24] = test: Growth inhibition of human SiHa cells after 48 hrs by MTT assay; assay type: functional, cell-based
HL-60 [25] = test: Growth inhibition of human HL60 cells after 48 hrs by MTT assay; assay type: functional, cell-based; conditions: HL-60, 48 h
CV-1 = test: Growth inhibition of african green monkey CV1 cells after 48 hrs by MTT assay; assay type: cell-based; conditions: Chlorocebus aethiops, CV-1, 48 h
HL-60 [26] = test: Inhibition of HSP-90 expression in human HL60 cells at 1 uM after 24 hrs by Western blotting; assay type: functional, cell-based; in short: as §2

SMILES | Activity (HL-60 [1]) | inhibition of growth at 10 µM (OVCAR-5) [%] | inhibition of growth at 10 µM (IMR-32) [%] | inhibition (HL-60 [2]) | Activity (HL-60 [3]) | Activity (HL-60 [4]) [%] | Activity (HL-60 [5]) | Activity (HL-60 [6]) | Activity (HL-60 [7]) | Activity (HL-60 [8]) | Activity (HL-60 [9]) | inhibition (HL-60 [10]) | Activity (HL-60 [11]) [%] | Activity (HL-60 [12]) | Activity (HL-60 [13]) [%] | inhibition of growth at 10 µM (DU-145) [%] | inhibition of growth at 10 µM (HCT-15) [%] | inhibition of growth at 10 µM [14] [%] | Activity (HL-60 [15]) [%] | Activity (HeLa) | further results
O=C(Nc1nc2ccc([N+](=O)[O-])cc2s1)c1cccnc1Nc1ccc(Cl)cc1Cl | inactive | 0 | 48 | Active | Active | 25 | inactive | inactive | inactive | Active | inactive | inactive | 40 | inactive | 5 | 39 | 75 | 2 | 9 | inactive | inhibition (HL-60 [16]): inactive; inhibition of growth at 10 µM (A549): 19%; Activity (SiHa [17]): inactive; Activity (HL-60 [18]): inactive; Activity (HL-60 [19]): Active; Activity (HL-60 [20]): Active; Activity (HL-60 [21]): inactive; inhibition of growth at 10 µM (HEp-2): 14%; inhibition of growth at 10 µM (SiHa [22]): 35%; inhibition of growth at 10 µM (SK-N-SH): 50%; inhibition of growth at 10 µM (SW-620): 61%
O=C(Nc1nc2ccc([N+](=O)[O-])cc2s1)c1cccnc1Nc1ccc(F)cc1 | 16% | 53 | 33 | Active | Active | 60 | inactive | inactive | inactive | Active | inactive | inactive | 45 | inactive | 5 | 51 | 55 | 66 | 9 | inactive | selectivity ratio [23]: 50; IC50 (SiHa [24]): 7 µM; IC50 (HL-60 [25]): 0.3 µM; IC50 (CV-1): 15 µM; inhibition (HL-60 [16]): inactive; inhibition of growth at 10 µM (A549): 18%; Activity (SiHa [17]): inactive; inhibition (HL-60 [26]): Active; Activity (HL-60 [18]): inactive; Activity (HL-60 [19]): Active; Activity (HL-60 [20]): Active; Activity (HL-60 [21]): inactive; inhibition of growth at 10 µM (HEp-2): 52%; inhibition of growth at 10 µM (SiHa [22]): 23%; inhibition of growth at 10 µM (SK-N-SH): 63%; inhibition of growth at 10 µM (SW-620): 67%
